Test results as given in article PMC6190495 (Journal of Pharmaceutical Analysis, 2018).
Where two headings read alike, the source gives them in different places.

Columns and labels:
[1] = assay type: in vivo, human; details: for Tmax / concentration at 2 h / half-life: human, po; for AUC0-t: single oral tablet 4/1.25 mg, fasting, mean ± SD
In short: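 Ten healthy Chinese volunteers, fasted at least 10 h overnight, took one oral ACE-inhibitor/diuretic combination tablet (4 mg/1.25 mg) with 240 mL warm water. Blood was drawn into two K2EDTA tubes pre-dose and at 0.25–48 h. One tube was spun (3000 rpm, 10 min) for plasma and the other kept as whole blood, both stored at −80 °C. Parent drugs were extracted by acetonitrile precipitation and the metabolite by 14% perchloric acid, then measured by LC-MS/MS against internal standard. AUC0-t ran to 6 h for the ACE inhibitor and to 48 h otherwise.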

[2] = cited from earlier work
[3] = cited from earlier work; remark: listed apart in the source
[4] = whole blood, dose 1.5 mg, indapamide sustained-release tablets, ref 11
[5] = whole blood, dose 1.5 mg, indapamide sustained-release tablets, ref 21

| SMILES | Tmax ([1]; plasma) [h] | concentration at 2 h ([1]; plasma) [ng/mL] | half-life ([1]; plasma) [h] | Tmax ([1]; whole blood) [h] | concentration at 2 h ([1]; whole blood) [ng/mL] | half-life ([1]; whole blood) [h] | Cmax ([2]; plasma, dose 4 mg, ref 22) [ng/mL] | Tmax ([2]; plasma, dose 4 mg, ref 22) [h] | Cmax ([2]; plasma, dose 4 mg, ref 24) [ng/mL] | Tmax ([2]; plasma, dose 4 mg, ref 24) [h] | AUC0-t ([2]; plasma, dose 4 mg, t = 120 h) [ng·h/mL] | also measured |
| --- | --- | --- | --- | --- | --- | --- | --- | --- | --- | --- | --- | --- |
| CC1Cc2ccccc2N1NC(=O)c1ccc(Cl)c(S(N)(=O)=O)c1 (stereo not shown) [Indapamide, indapamide] | 1.8 ± 0.8 | 5.32 | 13.4 ± 2.4 | 1.6 ± 0.6 | 14.9 | 13.5 ± 1.6 | – | – | – | – | – | AUC0-t ([1]; whole blood, t = 48 h): 882 ± 126 ng·h/mL; Tmax ([2]; whole blood, dose 1.25 mg): 2.4 ± 1.1 h; AUC0-t ([2]; whole blood, dose 1.25 mg, t = 96 h): 1152 ± 429 ng·h/mL; Cmax [2, 4]: 43.6 ± 16.1 ng/mL; Tmax [2, 4]: 10.3 ± 5.3 h; Cmax [2, 5]: 41.1 ± 7.6 ng/mL; Tmax [2, 5]: 8.0 ± 3.0 h; AUC0-t ([2]; whole blood, dose 1.5 mg, indapamide sustained-release tablets, t = 96 h, ref 11): 1318 ± 303 ng·h/mL; AUC0-t ([2]; whole blood, dose 1.5 mg, indapamide sustained-release tablets, t = 96 h, ref 21): 1268 ± 279 ng·h/mL; Binding to the red blood cell [3]: high binding to the red blood cell |
| CCC[C@H](N[C@@H](C)C(=O)N1[C@H](C(=O)O)C[C@@H]2CCCC[C@@H]21)C(=O)OCC [Perindopril, perindopril] | 0.65 ± 0.1 | 11.1 | 0.96 ± 0.3 | 0.7 ± 0.2 | 7.35 | 1.11 ± 0.4 | 63.9 ± 18.0 | 0.66 ± 0.2 | 72 ± 20 | 0.75 | 106 ± 32 | AUC0-t ([1]; plasma, t = 6 h): 51.4 ± 12.8 ng·h/mL; Cmax ([2]; plasma, dose 4 mg, ref 16): 36.5 ± 11.4 ng/mL; Tmax ([2]; plasma, dose 4 mg, ref 16): 0.66 ± 0.2 h; AUC0-t ([2]; plasma, dose 4 mg, t = 5 h): 70.3 ± 14.4 ng·h/mL; AUC0-t ([2]; plasma, dose 4 mg, t = 96 h): 41.7 ± 10.0 ng·h/mL; Binding in blood [3]: bind mainly to plasma protein in blood |
| CCC[C@H](N[C@@H](C)C(=O)N1[C@H](C(=O)O)C[C@@H]2CCCC[C@@H]21)C(=O)O [Perindoprilat, perindoprilat] | 6.4 ± 1.3 | 2.49 | 17 ± 6.5 | 5.8 ± 1.1 | 1.31 | 18.2 ± 7.3 | 5.91 ± 2.9 | 6.3 ± 1.2 | 4.9 ± 2.7 | 6 | 191 ± 76 | AUC0-t ([1]; plasma, t = 48 h): 108 ± 34.7 ng·h/mL; Cmax ([2]; plasma, dose 4 mg, one significant digit): 5 ± 2 ng/mL; Tmax ([2]; plasma, dose 4 mg, ref 23): 4.3 ± 2.9 h; AUC0-t ([2]; plasma, dose 4 mg, t = 72 h, ref 22): 111 ± 18.4 ng·h/mL; AUC0-t ([2]; plasma, dose 4 mg, t = 72 h, ref 23): 92 ± 30 ng·h/mL |
